ChEMBL document CHEMBL3596119, “Synthesis and biological characterization of a promising F-18 PET tracer for vesicular acetylcholine transporter” (Bioorg Med Chem, 2015)

Assays:
[1] = test system: Lung; assay: Biodistribution in Sprague-Dawley rat lung at 2.2 MBq/120 uL, iv after 60 mins by gamma counting; type: ADME, organism-based; details: in vivo, 1 h
How it was run: (§1)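 Adult male SD rats, isoflurane (2-3%)/oxygen anesthesia, tail-vein injection of ~2.2 MBq/120 μL tracer in 10% ethanol in saline; euthanized under anesthesia at the stated time (n = 4 per time point). Brain dissected into regions, remainder kept for total brain; organs, blood, bone collected and weighed, gamma-counted against a standard dilution of injectate; %ID/g calculated.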

[2] = test system: Rattus norvegicus; assay: Biodistribution in Sprague-Dawley rat fat at 2.2 MBq/120 uL, iv after 30 mins by gamma counting; type: ADME, organism-based, Adipose tissue; details: in vivo, 0.5 h; how it was run: as §1
[3] = test system: Lung; assay: Biodistribution in Sprague-Dawley rat lung at 2.2 MBq/120 uL, iv after 5 mins by gamma counting; type: ADME, organism-based; details: in vivo; how it was run: as §1
[4] = test system: Rattus norvegicus; assay: Biodistribution in Sprague-Dawley rat fat at 2.2 MBq/120 uL, iv after 120 mins by gamma counting; type: ADME, organism-based, Adipose tissue; details: in vivo, 2 h; how it was run: as §1
[5] = test system: Spleen; assay: Biodistribution in Sprague-Dawley rat spleen at 2.2 MBq/120 uL, iv after 60 mins by gamma counting; type: ADME, organism-based; details: in vivo, 1 h; how it was run: as §1
[6] = test system: Liver; assay: Biodistribution in Sprague-Dawley rat liver at 2.2 MBq/120 uL, iv after 5 mins by gamma counting; type: ADME, organism-based; details: in vivo; how it was run: as §1
[7] = test system: Muscle tissue; assay: Biodistribution in Sprague-Dawley rat muscle at 2.2 MBq/120 uL, iv after 5 mins by gamma counting; type: ADME, organism-based; details: in vivo; how it was run: as §1
[8] = test system: Bone; assay: Biodistribution in Sprague-Dawley rat bone at 2.2 MBq/120 uL, iv after 30 mins by gamma counting; type: ADME, organism-based, Bone element; details: in vivo, 0.5 h; how it was run: as §1
[9] = test system: Rattus norvegicus; assay: Biodistribution in Sprague-Dawley rat fat at 2.2 MBq/120 uL, iv after 60 mins by gamma counting; type: ADME, organism-based, Adipose tissue; details: in vivo, 1 h; how it was run: as §1
[10] = test system: Muscle tissue; assay: Biodistribution in Sprague-Dawley rat muscle at 2.2 MBq/120 uL, iv after 60 mins by gamma counting; type: ADME, organism-based; details: in vivo, 1 h; how it was run: as §1
[11] = test system: Hippocampus; assay: Biodistribution in Sprague-Dawley rat hippocampus at 2.2 MBq/120 uL, iv after 5 mins by gamma counting; type: ADME, organism-based; details: in vivo; how it was run: as §1
[12] = test system: Blood; assay: Biodistribution in Sprague-Dawley rat blood at 2.2 MBq/120 uL, iv after 30 mins by gamma counting; type: ADME, organism-based; details: in vivo, 0.5 h; how it was run: as §1
[13] = test system: Kidney; assay: Biodistribution in Sprague-Dawley rat kidney at 2.2 MBq/120 uL, iv after 5 mins by gamma counting; type: ADME, organism-based; details: in vivo; how it was run: as §1
[14] = test system: Striatum; assay: Biodistribution in Sprague-Dawley rat striatum at 2.2 MBq/120 uL, iv after 120 mins by gamma counting; type: ADME, organism-based; details: in vivo, 2 h; how it was run: as §1
[15] = test system: Rattus norvegicus; assay: Biodistribution in Sprague-Dawley rat total brain at 2.2 MBq/120 uL, iv after 30 mins by gamma counting; type: ADME, organism-based; details: in vivo, 0.5 h
How it was run: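 Injected by tail vein in 10% ethanol in saline into adult male SD rats under 2-3% isoflurane/oxygen anesthesia. Rats were killed under anesthesia, n = 4 per time point. Total brain and other tissues were weighed and gamma-counted against a standard dilution of the injectate. Values are %ID/g.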

[16] = test system: Pancreas; assay: Biodistribution in Sprague-Dawley rat pancreas at 2.2 MBq/120 uL, iv after 120 mins by gamma counting; type: ADME, organism-based; details: in vivo, 2 h; how it was run: as §1
[17] = test system: Striatum; assay: Ex-vivo drug uptake in Sprague-Dawley rat striatum at 63 MBq, iv after 60 mins by autoradiography; type: ADME, organism-based; details: 1 h
How it was run: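 One adult male SD rat received ~63.0 MBq by tail vein under anesthesia and was killed at 60 min. The brain was snap-frozen and cut into 100 μm horizontal sections. Sections were exposed to film for 12 h at -80 °C. Striatum-to-cerebellum ratio was quantified over 30 slices.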

[18] = test system: Rattus norvegicus; assay: Biodistribution in Sprague-Dawley rat total brain at 2.2 MBq/120 uL, iv after 120 mins by gamma counting; type: ADME, organism-based; details: in vivo, 2 h; how it was run: as §1
[19] = test system: Blood; assay: Biodistribution in Sprague-Dawley rat blood at 2.2 MBq/120 uL, iv after 60 mins by gamma counting; type: ADME, organism-based; details: in vivo, 1 h; how it was run: as §1
[20] = test system: Heart; assay: Biodistribution in Sprague-Dawley rat heart at 2.2 MBq/120 uL, iv after 30 mins by gamma counting; type: ADME, organism-based; details: in vivo, 0.5 h; how it was run: as §1

Drug uptake [1]: 0.738 % ID/g
Drug uptake [2]: 0.324 % ID/g
Drug uptake [3]: 2.255 % ID/g
Drug uptake [4]: 0.56 % ID/g
Drug uptake [5]: 0.505 % ID/g
Drug uptake [6]: 1.065 % ID/g
Drug uptake [7]: 0.171 % ID/g
Drug uptake [8]: 0.369 % ID/g
Drug uptake [9]: 0.548 % ID/g
Drug uptake [10]: 0.253 % ID/g
Drug uptake [11]: 0.645 % ID/g
Drug uptake [12]: 0.27 % ID/g
Drug uptake [13]: 2.363 % ID/g
Drug uptake [14]: 0.761 % ID/g
Drug uptake [15]: 0.482 % ID/g
Drug uptake [16]: 0.819 % ID/g
Drug uptake [17]: Active
Drug uptake [18]: 0.409 % ID/g
Drug uptake [19]: 0.338 % ID/g
Drug uptake [20]: 0.39 % ID/g
SMILES: O=C(c1ccc(F)cc1)C1CCN(C2Cc3c(cccc3OCC[18F])CC2O)CC1 (single isomer, unassigned; (-))
